Test results reported in ChEMBL document CHEMBL4406820, “Novel reverse thia-analogs of fosmidomycin: Synthesis and antiplasmodial activity” (Eur J Med Chem, 2019).
Active and inactive are the calls of the source. The rule behind the calls is not given here.

Assays:
[1] = target: T1, 1-deoxy-D-xylulose 5-phosphate reductoisomerase, apicoplastic (Plasmodium falciparum (isolate 3D7)) (UniProt Q8IKG4); test: Inhibition of recombinant Plasmodium falciparum IspC expressed in Escherichia coli using 1-deoxy-D-xylulose 5-phosphate as substrate preincubated for 7 days followed by substrate addition in presence of Tris HCL at pH 7.6 by photometric assay
T1 sequence (whole entry): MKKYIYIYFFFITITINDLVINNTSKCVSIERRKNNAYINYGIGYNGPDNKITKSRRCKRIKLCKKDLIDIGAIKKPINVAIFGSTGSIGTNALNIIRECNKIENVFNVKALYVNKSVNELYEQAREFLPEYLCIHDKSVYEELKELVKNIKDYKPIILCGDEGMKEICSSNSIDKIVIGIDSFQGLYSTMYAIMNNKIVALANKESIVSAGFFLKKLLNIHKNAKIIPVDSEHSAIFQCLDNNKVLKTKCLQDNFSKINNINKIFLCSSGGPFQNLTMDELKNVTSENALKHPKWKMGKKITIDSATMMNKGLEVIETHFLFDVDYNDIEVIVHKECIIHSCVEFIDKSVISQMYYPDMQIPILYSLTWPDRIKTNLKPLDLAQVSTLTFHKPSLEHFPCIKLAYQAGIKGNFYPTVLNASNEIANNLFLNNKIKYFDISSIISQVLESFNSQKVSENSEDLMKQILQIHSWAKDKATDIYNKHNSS

[2] = target: T1, 1-deoxy-D-xylulose 5-phosphate reductoisomerase, apicoplastic (Plasmodium falciparum (isolate 3D7)); test: Inhibition of recombinant Plasmodium falciparum IspC expressed in Escherichia coli using 1-deoxy-D-xylulose 5-phosphate as substrate preincubated for 2 days followed by substrate addition in presence of Tris HCL at pH 7.6 by photometric assay
Method in brief: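 Racemate or single enantiomer (0.6–0.7 mM) held in 100 mM Tris-HCl pH 7.6 with 0.02% NaN3 at 22–23 °C. Aliquots taken at 0, 24 and 48 h and frozen at −80 °C. All aliquots then assayed in parallel for IC50 against P. falciparum IspC: 340 nm NADPH read-out with 0.5 mM DXP.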

Plasmodium falciparum [3] = test: Antimalarial activity against asexual blood stages of Plasmodium falciparum Dd2 infected in human erythrocytes incubated for 3 days by ELISA; assay type: functional, organism-based; settings: Dd2, 72 h
Method in brief: (§1)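 Asexual blood-stage P. falciparum cultured in human erythrocytes; growth measured by HRP2 double-site sandwich ELISA. IC50 values are the mean of two independent double determinations.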

Plasmodium falciparum [4] = test: Antimalarial activity against asexual blood stages of Plasmodium falciparum 3D7 infected in human erythrocytes incubated for 3 days by ELISA; assay type: functional, organism-based; settings: 3D7, 72 h; method in brief: as §1
[5] = Selectivity index, ratio of IC50 for human HeLa cells to IC50 for Plasmodium falciparum 3D7; assay type: toxicity; settings: read-out: Ratio IC50
Method in brief: (§2)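 Cytotoxicity on HeLa monolayers quantified spectrophotometrically, given as the mean of two independent double determinations. SI is HeLa IC50 divided by the P. falciparum 3D7 IC50.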

[6] = Stability of compound in pH 7.6 PBS buffer assessed as parent compound remaining incubated for 72 by HPLC analysis; assay type: physicochemical
Method in brief: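 Compound dissolved at 1 mg/mL in phosphate buffer pH 7.6 (Ph. Eur.) and shaken at room temperature for 72 h. Samples at 0, 1, 3, 6, 24 and 72 h (n = 3) run by C18 reversed-phase HPLC with an acetonitrile/water gradient containing 0.1% TFA. Decomposition taken from the loss of peak area at 254 nm.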

[7] = Apparent permeability in human Caco2 cells by LC-MS/MS analysis; assay type: ADME, cell-based; settings: Caco-2
Method in brief: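 Compound applied to a polarized Caco2 monolayer. Concentrations measured over time by LC-MS/MS in donor medium, acceptor medium and cells; Papp calculated. Atenolol served as a reference compound.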

Klebsiella pneumoniae [8] = test: Antimicrobial activity against Klebsiella pneumoniae ATCC 700603 incubated for 18 hrs by microbroth dilution assay; assay type: functional; settings: ATCC 700603, 18 h
Escherichia coli [9] = test: Antimicrobial activity against Escherichia coli ATCC BAA 2469 incubated for 18 hrs by microbroth dilution assay; assay type: functional; settings: ATCC BAA 2469, 18 h
Escherichia coli [10] = test: Antimicrobial activity against Escherichia coli ATCC 25922 incubated for 18 hrs by microbroth dilution assay; assay type: functional; settings: ATCC 25922, 18 h
HeLa = test: Cytotoxicity against human HeLa cells assessed as reduction in cell viability incubated for 24 hrs by neutral red assay; assay type: cell-based; method in brief: as §2
Klebsiella pneumoniae [11] = test: Antimicrobial activity against Klebsiella pneumoniae ATCC 13883 incubated for 18 hrs by microbroth dilution assay; assay type: functional; settings: ATCC 13883, 18 h
Acinetobacter baumannii [12] = test: Antimicrobial activity against Acinetobacter baumannii ATCC BAA 1605 incubated for 18 hrs by microbroth dilution assay; assay type: functional; settings: ATCC BAA 1605, 18 h
Pseudomonas aeruginosa = test: Antimicrobial activity against Pseudomonas aeruginosa ATCC 27853 incubated for 18 hrs by microbroth dilution assay; assay type: functional; settings: ATCC 27853, 18 h
Acinetobacter baumannii [13] = test: Antimicrobial activity against Acinetobacter baumannii ATCC BAA747 incubated for 18 hrs by microbroth dilution assay; assay type: functional; settings: ATCC BAA747, 18 h
[14] = system: Mycobacterium tuberculosis; test: Antimycobacterial activity against Mycobacterium tuberculosis H37Rv incubated for 5 days by resazurin dye based assay; assay type: functional; settings: 120 h

SMILES	inhibition [1]	inhibition [2]	IC50 (Plasmodium falciparum [3])	IC50 (Plasmodium falciparum [4])	selectivity ratio [5]	Stability [6]	Papp [7]	MIC (Klebsiella pneumoniae [8])	MIC (Escherichia coli [9])	MIC (Escherichia coli [10])	IC50 (HeLa)	MIC (Klebsiella pneumoniae [11])	MIC (Acinetobacter baumannii [12])	MIC (Pseudomonas aeruginosa)	MIC (Acinetobacter baumannii [13])	MIC [14]
CN(O)C(=O)CS[C@@H](c1ccccc1)P(=O)(O)O	Active	Active	0.14 µM	0.087 µM												
CN(O)C(=O)CS[C@H](c1ccccc1)P(=O)(O)O	Active	Active	> 130 µM	> 130 µM												
CN(O)C(=O)CSC(c1ccccc1)P(=O)(O)O (racemic)			0.26 µM	0.19 µM	> 37000	> 95%	0.14 ×10⁻⁶ cm/s	> 100 µM	> 100 µM	> 100 µM	> 1000 µM	> 100 µM	> 100 µM	> 100 µM	> 100 µM	> 100 µM
